Laboratory results published in the EternaBench riboswitch data.

System: MS2 coat protein
Test: apparent Kd, MS2 coat protein; higher = weaker binding; RNA-MaP array; FMN 200 µM where present
How it was run: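 Green signal was scaled to red-channel RNA signal and control-cluster median Fmax, and the apparent Kd was taken as the median of filtered per-cluster binding-curve fits. The binding series used SNAP-549-labelled MS2 coat protein from 0.7 or 1.5 nM, doubling to 3 µM, on designs transcribed by stalled E. coli RNA polymerase on Illumina sequencing-chip clusters. Each series ran without and then with constant ligand in 100 mM Tris-HCl pH 7.5, 80 mM KCl, 4 mM MgCl2, BSA, DTT, yeast tRNA and Tween-20.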

[1] = designed as: ON switch for flavin mononucleotide, no ligand
[2] = ligand present: flavin mononucleotide, designed as: ON switch for flavin mononucleotide
[3] = designed as: OFF switch for flavin mononucleotide, no ligand
[4] = ligand present: flavin mononucleotide, designed as: OFF switch for flavin mononucleotide

Sequence	apparent Kd [1]	apparent Kd [2]	apparent Kd [3]	apparent Kd [4]
GCUGUGGCAUGAGGAUAUGGUCUGCUUUGCAGACCAGAAGGCAUGUCAAUAGACAUGAGGAUCACCCAUGUAGUUAACACAGCA	510 nM	38.6 nM	–	–
UGUUGUAUUACAGGAUAUCUAUUAUUGUUAUUUAGAGAAGGGUAUUCACAUGAGGAUCACCCAUGUAUAUACGAGGAAGUUGUG	54.7 nM	55.3 nM	–	–
UGCAUGUAGGAGAAGGAGGACUUCAUGAGGAUCACCCAUGUGUUAGGACUUAGGAUAUUUGACGACAUGAGGAUCACCCAUGUG	80.1 nM	71.9 nM	–	–
UAUAUUUAUGUAGGAUAUGGUAUAUAAAAUAUACCAGAAGGACAUGAGGAUCACCCAUGUAUGAAAUUCCAUAAUAAGCGUGUA	–	–	12.2 nM	13.8 nM
GACCGCGAGGAAGGAUAUGGAGCCUUAUUGGCUCCAGAAGGUCCAUAAAGGACAUGAGGAUCACCCAUGUGGUGAGAAGCGGUC	2070 nM	179 nM	–	–
UAUUUAAGAGGAUAUACAUGAGGAUCACCCAUGUAUAUUAAUAUACAUGAUUUUUUAUGUAGAAGGCUUGGGUA	–	–	25.5 nM	58.4 nM
GGAUAGGACAGAGGAUAUACGUGCUAGAGAUACUAGCAAAAUUUCCUGACAUGAGGAUCACCCAUGUAGAAGGCUGUCCUAUCG	–	–	7.22 nM	15.5 nM
GUAUGCAUGAGGUAGGAUAUCCAAAACAAAACAUGAGGAUCACCCAUGUAAACAAACAACAAAUGGGAGAAGGACCACAUGUAUAC	24.4 nM	11.3 nM	–	–
UCAUAACAUGAGGAUCACCCAUGUCAGGAUAUGAUACUAUGUACUUCGGUACAUAGUAUCAGAAGGGACAUACU	–	–	96.8 nM	153 nM
GUGAAGAUAGCAGGAUAUCUAUUUCCUACAUGAGGAUCACCCAUGUAGGUGAUUAGCCGAGUAAAGGAGAAGGGCUAUCUUUAC	6.62 nM	5.81 nM	–	–
AGCGAGAUAGGCAAGGAUAUGCUGGGUUUCACAUGAGGAUCACCCAUGUCAUUGGUUAUGUCCGAGCAGAAGGUGCAUUCUCUUU	338 nM	47.2 nM	–	–
ACCUUACUGGUCAGGAUAUACAGUCUUUGGUGUGUGUAGAAGGGACAUGAGGAUCACCCAUGUAGGUUGCAUUA	–	–	164 nM	172 nM
AUCAGCUCGUCAGGAUAUACGUCACUGCGUCAGCAGUGUGGUAAGCUCACAUGAGGAUCACCCAUGUAGAAGGGACGAGCUGAU	–	–	6.48 nM	22.9 nM
UUUUUUUUUAGAGGAUAUAUUGUGUGUUAUAUAAUAGAAGGCUAAACAUGUGACAUACACAUGAGGAUCACCCAUGUUUUGUUU	31.6 nM	27 nM	–	–
AUAAUUUUAUAAUUCUAUUUAUUCAGAAGGCAUAACAUGAGGAUCACCCAUGUAAAUUAAUGUUAUGAGGAUAUGAUUUGGUUA	–	–	18.6 nM	130 nM
UGGUACAUCGGAGGAUAUCAUGUAUAUACAUGAGGAUCACCCAUGUCGUACGAGAGUACGGAGAUUGAGAAGGCCGAUGUACCU	39.4 nM	15.3 nM	–	–
UGGUCCCAGCGUUUGCUGGCCGCUCCAGAAGGCGAUCCAACAUGAGGAUCACCCAUGUCACCGAUCGAGGAUAUGGUUAAGGAU	242 nM	25.4 nM	–	–
GCGUAUAUAUUAUUUAUUUAACUGUCAGAAGGUGAGAAGACGACAUGAGGAUCACCCAUGUUAUUCAAGGAUAUGAUAAUGCGC	13.5 nM	8.94 nM	–	–
UGUCCAUAGCAGAAGGCAUGUCAAAAGACAUGAGGAUCACCCAUGUAAGCAUGAGGAUAUGCUAUGGACUAAGAGCGAAAGCUC	–	–	9.14 nM	5.78 nM
AAUUAAUUAAUUAAUAUACAUGAGGAUCACCCAUGUAAGAUCAAGGAUAUCAGCUCGAAUAGAGCUGAGAAGGUGAUCACAUGU	533 nM	674 nM	–	–
AAUUUACAGGGAGGAUAUACAUGAGGAUCACCCAUGUAAUCAUAUGAUAUUUCUUUUGUAUGAGUGUAGAAGGCCCAACUACCA	–	–	9.96 nM	8.87 nM
UUGCGGUAGGAGAAGGACAGAGGCUUAAUUACAUACAUGAGGAUCACCCAUGUAGGAUAUCCUACCUAACGCGGACUCCUCCUG	–	–	6.82 nM	7.25 nM
CAGGGAACAGGAUAUACAUGAGGAUCACCCAUGUGUUCCAGCUAGGAAACUAGCAAAUGUAGAAGGGUUCCCUG	–	–	174 nM	922 nM
UAAGCCGGGUCUGCAUGAGCUUACAUGAGGAUCACCCAUGUAAGAAGGGACGCUACGUUAAAGUGUCAGGAUAUUGCGAACGGG	–	–	5.26 nM	5.73 nM
GUGCACAUUCGAGGAUAUCGGAGAGAGAUCAUUCGAGAAGGCGAUUCAUGAUGUAUUAUCCUGGACAUGAGGAUCACCCAUGUG	361 nM	107 nM	–	–
CUAGUACAUGAGGAUCACCCAUGUCAGGAUAUUGGAUAUGCCUUGGAAUACAUGUUUACAAGAAGGGACUAUAG	–	–	23 nM	21.7 nM
GCGUCACAAUUAGAACCGAUACGAACAUGAGGAUCACCCAUGUAGGAUAUGCUAGAAGUUGAGUUGCAGAAGGACAUUUAUCGC	–	–	11.1 nM	10.6 nM

Sequence	apparent Kd [1]	apparent Kd [2]	apparent Kd [3]	apparent Kd [4]
AAUUUACAGGCAGGAUAUACAUGAGGAUCACCCAUGUAAUCAUAUGAUAUUUUUUUUGUAUGAGUGUAGAAGGGCCAAAUAAAA	–	–	7.79 nM	7.99 nM
GUGAGCUCGUGAGGAUAUACAACACUGCUUCGGCAGUGUAUUAAGAUCACAUGAGGAUCACCCAUGUAGAAGGCACGAGCUGAU	–	–	14.5 nM	272 nM
UGUUGUAUUACAGGAUAUCUAUUGUUUUUGUUUAGAGAAGGGUAUUCACAUGAGGAUCACCCAUGUAUAUACGAGGAAGUUGUG	62.8 nM	72 nM	–	–
GCAUUGAUAACAGGAUAUAUGAAUCCUACAUGAGGAUCACCCAUGUAGGUGAUCAGCCGUGAUUAGUAGAAGGGUUAUCAAUGC	13 nM	6.49 nM	–	–
GUAAGUACGAGAGGAUAUUGACAUGAGGAUCACCCAUGUAUUUGGGAGUGUUCACUGAAUUCUUACGAGAAGGCUCGUACAUAC	–	–	218 nM	242 nM
ACAUGAGGAUCACCCAUGUGGAGUGAAGAAGGUGGUUACUUAAGACUCUUCCAUGUACUUAGGACUGAGGAUAUUCUAAUAUUU	53.8 nM	30.5 nM	–	–
AAAAAAAAUGUGUAGGAUAUCAGUAAAAAUACAUGAGGAUCACCCAUGUUCAAAAAAAAAAAAACUGAGAAGGACACGGGAAGUCC	48.5 nM	30.3 nM	–	–
GUGGUACAUGAGGAUCACCCAUGUGUGGGCGCAUGAGGAUAUGUCAGUCCCUGAAGUACGAUAGAAGGCAUGGUGA	201 nM	302 nM	–	–
CCGAUUAGCACAGGAUAUGGGAACUCGUAAUUCCCAGAAGGGUGAGCCAAUACAUGAGGAUCACCCAUGUGCGGUAGGUCGGGA	40.5 nM	51 nM	–	–
UGUAUGGACAGAGGAUAUACGUGCUAGAGAUACUAGCUACAAAUCCUUACAUGAGGAUCACCCAUGUAGAAGGCUGUCCAUACU	–	–	19.1 nM	39.4 nM
GGCGAACAGGCUAACAUGAGGAUCACCCAUGUGGACUCAUGGUAGGAUAUCGGGAAGGAGGAAACCGAGAAGGGCCGGUGAGCU	67.7 nM	26.3 nM	–	–
ACACGAAAGUCAGGAUAUGUAUCAGCACGAUAGUUACAUGAGGAUCACCCAUGUUUCACGGGCCAACAGAAGGGACAGGGUGGC	18.4 nM	7.62 nM	–	–
AAGCAUUGGCUUCUCAUCUACAUGAGGAUCACCCAUGUCGGGAGAAGGAGGCUUUGACGACUAGCCUAGGAUAUCCUAACGUGC	–	–	5.65 nM	6.15 nM
CGCUACGUUUCGUAGCAGCUAGGUGAGGAUAUUCAAUUUUUCACAUGAGGAUCACCCAUGUAUGUGAAGAAGGCGCCUAGAAAA	11 nM	4.78 nM	–	–
UCGUGAAGGACAGGAUAUGGACAUGAGGAUCACCCAUGUACAUGGGAAUAUAUACUGAAUUUGUACUAGAAGGGUUACAUAAAC	–	–	30.9 nM	19.8 nM
CCCUUUAGAAAAGGGACAUGAGGAUCACCCAUGUAGGCUGCACAGGAUAUCGAUCGGAGGCGGUACGAGAAGGGUGAUGUCAUU	58.3 nM	72.1 nM	–	–
GCACUGGAUGUAGGAUAUCAGGACGAUAAGUCCUGAGAAGGACAUGAGGAUCACCCAUGUGCUUAAACCAGUGCAUAUAAUAUA	–	–	12.2 nM	18.4 nM
AAACAUGUCCGAGGAUAUCUGAGAUCAUUUUCAAGAGAAGGCGGACAUGAGGAUCACCCAUGUCUCUCCUCAUCAACUCCAAAG	–	–	7.22 nM	35.6 nM
AAGAACUAAGGAUAUACAUGAGGAUCACCCAUGUCUUUUACAUGUUACUGGCCCGCAUGUAGAAGGUAGAAAAG	–	–	78.6 nM	135 nM
AUCAGCUCGUCAGGAUAUACGUCACUGCGUCAGCAGUGUGGUAUGAUCACAUGAGGAUCACCCAUGUAGAAGGGACGAGCUGAU	–	–	8.62 nM	132 nM
UGCUUCGUGUAAGGAUAUGCAGCCGUUUCGGCUGCAGAAGGUACUAUAAUACAUGAGGAUCACCCAUGUCUCUCGCUUUGCGGG	63.6 nM	29.4 nM	–	–
AUUAUGACCGAGUUAUAACUCUAAACAUGAGGAUCACCCAUGUAGGAUAUCAGCACGAUAAGUGCUGAGAAGGACAUCUCGGUC	–	–	16.4 nM	18.1 nM
AAAAGACAUGAGGAUCACCCAUGUAAAGACAUAGGAGGAUAUGUCUUGAAAAAAGACUUGACAGAAGGCCUUUGUC	23.8 nM	20.8 nM	–	–
UGUCGGAGCAGAGGAUAUUACAUGAGGAUCACCCAUGUAUGAACCAAUAGCUGGAAAGAGCAAUGUAAGAAGGCUGCUCCGACA	–	–	19.7 nM	181 nM
GACUGAUUACAGAAGGUGUUUGACAUGAGGAUCACCCAUGUGUUAUUCAGUUUCAUUGAAUUUAACAAGGAUAUGUAUAUAUCA	220 nM	101 nM	–	–
CUGGUGUUAGGAUAUUCGAGGCUGCCUCGGAGACGAGGGUAGGAGAAGGGACAUGAGGAUCACCCAUGUGCUCC	–	–	34.4 nM	37.6 nM
CGCUACGUUUCGUAGCAGUGUCAUCGAGAAGGCCCUGACAUGAGGAUCACCCAUGUUCCAAAAUGGGAGGAUAUCGAUGAUACA	4.89 nM	4.99 nM	–	–
